This is a sample that favours compounds with a hit; in the whole collection about 2.1% have one here.
LMPTP inh: blocks human LMPTP phosphatase; actives 0.22% (n = 360,000); P24666; recombinant LMPTP-A, OMFP fluorogenic substrate, fluorescence intensity; AID 651560; inhibition, % at 20 µM;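 active = compounds that cut the enzyme signal by at least half of the control window in the single-dose screen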;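 note: plate controls were DMSO wells with enzyme plus substrate for no effect and substrate without enzyme for full effect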
Target sequence (P24666 whole entry, looked up): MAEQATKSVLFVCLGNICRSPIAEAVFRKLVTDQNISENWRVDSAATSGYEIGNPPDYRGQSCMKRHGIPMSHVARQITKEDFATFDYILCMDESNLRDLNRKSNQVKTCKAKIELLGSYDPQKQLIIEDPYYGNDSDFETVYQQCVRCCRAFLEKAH
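Material: LMPTP-A; amount: 0.625 nM enzyme; doses: single 20 µM dose; times: reaction 50 min, room temperature, dark; technique: fluorescence intensity of OMFP turnover product; benchmarks: no-enzyme and uninhibited controls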
Scp-1 inhibitor: Scp-1 (human) phosphatase inhibition. Recombinant Scp1, phosphopeptide, malachite green phosphate absorbance. inhibition, % at 20 µM. Q9GZU7. actives 0.88% (n = 340,000);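 active = inhibition above about 50% at 20 µM, limit read from the data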;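 note: plate controls were DMSO wells with enzyme for no effect and wells lacking enzyme for full effect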
Target sequence (Q9GZU7 76-261 limits assumed): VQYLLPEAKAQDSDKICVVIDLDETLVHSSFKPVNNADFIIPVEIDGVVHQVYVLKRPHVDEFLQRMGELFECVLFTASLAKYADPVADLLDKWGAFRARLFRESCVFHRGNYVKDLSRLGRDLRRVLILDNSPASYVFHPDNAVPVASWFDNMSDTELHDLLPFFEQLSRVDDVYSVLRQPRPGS
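assay system = SCP-1 phosphatase catalytic domain, residues 76-261 | buffer or medium = 50 mM Tris acetate pH 5.5, 0.005% Tween-20, 10 mM MgCl2 | incubation = enzyme reaction 45 min at room temperature, colour 5 min, stabilisation 30 min | signal = Phosphate-binding colour reagent, absorbance read at 630 nm | measure = % inhibition at 20 µM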
DNMT1 block: blocks human DNA methyltransferase DNMT1; P26358; inhibition (reported as % activation of signal), % at 10 µM; actives 0.83% (n = 360,000); DNMT1 molecular beacon, Hinp1I cleavage, fluorescence; in the data active = inhibition above about 50%
GRK2 inh: human GRK2 inhibition via aptamer displacement. P25098. bead flow cytometry, FAM-aptamer displacement from GRK2. inhibition of aptamer binding, % at 10 µM. actives 0.59% (n = 330,000). AID 488847;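 active = inhibition of aptamer binding above 40%, roughly 3 SD of noise, on plates passing a quality check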;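 note: median bead fluorescence of bound FAM aptamer so fluorescent compounds give negative values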
STEP block: blocks human striatal-enriched tyrosine phosphatase | P54829 | AID 588621 | inhibition, % at 20 µM | actives 0.25% (n = 360,000) | recombinant STEP, OMFP fluorogenic substrate, fluorescence;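 active = inhibition at 20 µM, scaled per plate between control wells, above about 37%, limit read from the data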;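 note: 0% = DMSO with enzyme and substrate and 100% = substrate only without enzyme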
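Also added – OMFP at 25 µM · Test system – STEP tyrosine phosphatase · Technique – FITC-channel fluorescence of OMFP product · Schedule – 20 min at room temperature, dark · Evaluation – control-normalized % inhibition with plate pattern correction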
SUMO1-SIM PPI: alters human SUMO1 binding to SIM partners; AID 602429; SUMO1 binding to a labelled peptide, TR-FRET, 1 h; P63165; inhibition, % at 20 µM; actives 0.33% (n = 360,000); in the data active = inhibition above about 37%
Target sequence (P63165 whole entry, looked up): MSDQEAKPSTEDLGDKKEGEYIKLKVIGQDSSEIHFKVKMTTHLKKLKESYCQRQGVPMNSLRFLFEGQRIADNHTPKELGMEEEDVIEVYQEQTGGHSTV
Starred values were filed as active, the others as inactive; x = not tested or not shown; ! = not active in a repeat.

SMILES	LMPTP inh	Scp-1 inhibitor	DNMT1 block	GRK2 inh	STEP block	SUMO1-SIM PPI
CSc1nc(C)c2c(n1)N(c1ccc(C(C)C)cc1)CC2	2.8	3.2	-3.9	0.0	3.9	56.3*
COc1cc2c(cc1OC)-c1cc3ccc(OC)c(OC)c3c[n+]1CC2	-0.8	-6.3	-7.1	0.0	1.5	-15.3
CCCCc1ccc(S(=O)(=O)Nc2nnc(C)s2)cc1	-1.2	5.2	-1.8	0.0	3.1	4.9
C=CCN(CC=C)S(=O)(=O)c1ccc(NC(=S)NC(=O)/C=C/c2ccccc2)cc1	3.5	-4.8	2.9	0.0	6.5	63.3*
COc1ccc(/C(C)=N/NC(=O)c2nnn(-c3nonc3N)c2-c2ccccc2)cc1	52.0*	14.4	23.6	0.0	28.6	1.7
CCCCCCNC(=O)N[C@@H](C(=O)NCCC[C@H]1CN2C(=NC[C@@H]2Cc2ccccc2)N1CCc1cccc(OC)c1)C(C)C	x	92.0*	x	0.0	x	x
Nc1ncnc2oc(-c3ccco3)c(-c3ccco3)c12	61.2*	65.9*	93.3*	22.0	29.7	31.2
C/C(=N\NC(=O)c1ccccc1O)C1C(=O)c2ccccc2C1=O	1.6	-8.3	-17.6	2.0	0.3	11.7
COc1ccccc1Nc1nn2c(=O)c3ccc(C(=O)N4CCCCC4)cc3nc2s1	1.5	-5.5	-2.4	1.0	1.1	4.5
CCN(CCn1cccn1)Cc1c(C(=O)N2C[C@@H](C)O[C@@H](C)C2)nc2ccc(Cl)cn12	0.4	0.9	-1.5	0.0	4.7	-0.7
COc1ccc(Cc2c(C(C)(C)C)nc3ccc(Cl)cn23)c(C)c1	3.9	x	103.7*	x	2.3	-3.6
CCCN(CCC)C1=CC(=[N+]2CCCC2)CC(C)(C)C1	-1.7	76.9*	16.6	3.0	-1.0	-0.3
CC(C)(C)[C@H](N)C(=O)N[C@H]1CCC2C3CC=C4C[C@@H](O)CC[C@]4(C)C3CC[C@@]21C (stereo not given in full)	-1.5	-0.3	-31.3	1.0	1.4	40.9*
O=c1c(Cl)c(Cl)cnn1-c1ccccc1	-1.0	-4.0	5.7	x	2.8	-9.2
COc1cccc2c1C(=O)c1c(O)c3c(c(O)c1C2=O)C[C@@](O)(C(=O)CO)C[C@@H]3OC1CC(N)C(O)C(C)O1 (stereo not given in full)	9.1	-5.3	-202.3	x	-20.6	91.5*
CSc1nnc(-c2ccccc2)n1N	-1.6	-7.9	2.0	x	-7.7	-6.9
COc1cccc(CN(C)C(=O)CNC(=O)c2ccc3c(c2)OCO3)c1OC	-9.3	-8.3	-4.8	0.0	-3.7	-35.7
CS/C(=N\S(=O)(=O)c1cccs1)NC(=O)CSc1nc2ccccc2s1	4.0	10.4	2.5	2.0	1.2	37.9*!
O=C(O)CN1CCNCCN(CC(=O)O)CCNCC1	-4.2	-1.8	9.1	x	-0.8	59.0*
CCCCN(C(=O)CN1C(=O)C2CCCCC2C1=O)c1c(N)n(CCC)c(=O)[nH]c1=O (stereo not given)	-0.8	7.2	0.8	2.0	-0.7	2.0
CCC1CCCCN1CCCNC(=O)Cn1ncc2c([nH]c3ccc(C)cc32)c1=O (stereo not given)	9.2	-3.5	3.2	0.0	0.9	-8.2
O=C(CSc1nncs1)Nc1ccc2[nH]c(=O)[nH]c2c1	1.2	-5.8	0.6	0.0	-2.7	65.6*
CCCCC(CC)C1OCC(C[N+]2(C)CCOCC2)O1 (stereo not given)	-1.0	30.6	3.0	3.0	-0.4	0.4
O=C(NCc1ccc2c(c1)OCO2)c1nc(Cn2cc([N+](=O)[O-])cn2)no1	-0.3	-0.6	1.3	2.0	-2.0	-8.2
O=C(O)CN1CCN(CC(=O)O)CCN(CC(=O)O)CCN(CC(=O)O)CC1	-1.1	-11.3	3.1	3.0	-3.1	16.2
SMILES	LMPTP inh	Scp-1 inhibitor	DNMT1 block	GRK2 inh	STEP block	SUMO1-SIM PPI
COc1cc(/C=C2\SC(=S)N(CCC(=O)Nc3ccc(O)cc3)C2=O)cc(OC)c1OC	-0.7	-12.3	-16.5	0.0	-1.1	3.0
CCNC(=O)N1CCC(n2nccc2NC(=O)CCCc2ccccc2)CC1	-0.3	-7.8	-1.7	1.0	1.1	4.6
COC(CNC(=O)c1cn(C)c2ccc(S(=O)(=O)N3CCOCC3)cc2c1=O)OC	-2.0	-4.7	-0.2	1.0	0.5	-2.9
O=C(COC(=O)Cc1ccc(Cl)cc1)Nc1ccc(OC(F)F)cc1	0.9	-9.0	-1.0	44.0*	-3.1	37.6
O=C(NC1CCCC1)c1sc(=S)n2c1[nH]c(=O)c1ccccc12	0.4	57.5*	-2.3	4.0	18.7	9.6
CC(C)CNC(=O)C1(C)CCCN1C(=O)C(C)(C)Oc1ccc(Cl)cc1 (stereo not given)	-0.3	x	-2.8	x	2.3	-0.9
C=CCNCc1ccccc1[N+](=O)[O-]	-0.5	-8.1	2.6	1.0	-1.8	-4.2
NC(=O)c1ccsc1NC(=O)COC(=O)c1cc(=O)[nH]c2ccccc12	6.2	3.9	1.6	3.0	-1.2	48.5*
CCCN1C(=S)c2ccccc2C1c1ccccc1 (stereo not given)	0.8	-5.7	-1.7	1.0	-1.7	0.7
C1N2CN3CN1CN(C2)C3	-4.6	-1.2	3.8	1.0	1.4	0.2
O=C(Cc1ccccc1)Nc1ccc(N2CCOCC2)cc1	-1.4	1.7	-4.3	2.0	-3.2	-1.1
COc1cc(/C=C2\SC(=S)N(NC(=O)c3cccnc3)C2=O)ccc1O	1.2	-9.4	-1.6	6.0	-3.7	-8.0
NC(=O)c1ccsc1NC(=O)c1cc(=O)c2ccccc2o1	9.4	9.7	-2.0	2.0	3.7	63.4*
COc1ccc(Br)cc1/C=c1\sc2nc(-c3ccco3)nn2c1=O	19.2	88.0*	105.7*	0.0	12.4	37.0
O=C1C=C(Nc2ccccc2C(=O)O)c2ccccc2C1=O	7.9	17.4	55.2*	5.0	6.3	20.6
Cc1cc2cc(C)c(NCCNC(=O)c3cccs3)nc2cc1C	1.5	6.9	13.5	0.0	-1.2	49.9*
Nc1c(S(=O)(=O)O)cc(NC(=O)c2ccccc2)c2c1C(=O)c1ccccc1C2=O	16.1	70.6*	39.1	2.0	33.4	69.4*
CN1/C(=C/C=C(C#N)C#N)C=Cc2ccccc21	15.8	-16.3	-1.5	0.0	-0.2	57.4*
